Sampled rows, rich in hits. Any-hit rate of the full collection: about 2.2%.
CR mimetic SO – caloric restriction mimetics inhibiting age-related superoxide in yeast. S. cerevisiae aged cells, superoxide DHE fluorescence; stronger effect = lower value. superoxide response (% of plate mean), % at 10 µM. 330,000 tested, 0.18% active. AID 2690;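 active = superoxide response under a set limit, about three screen SD below normal, cut at about 65% in these data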;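 note: yeast aged for seven days with compound at 30 °C before DHE staining; 100% = average MFI of all compound-treated wells on the plate with controls excluded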
PglD DTNB – blocks C. jejuni PglD acetyltransferase activity. purified PglD enzyme, DTNB colorimetric CoA detection. inhibition, % at 12.5 µM. 360,000 tested, 0.098% active; in the data active = inhibition above about 16%, passing the limit was not always enough
Cneo AK release – causes C. neoformans cell lysis; adenylate kinase release luminescence, 4 h; normalised: neutral wells 0, clomiphene wells 100; lysis activity, % at 15 µM; 360,000 tested, 0.2% active;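 active = mean lysis activity across replicates of at least 80%, whatever share of replicates individually reach that level; inactive = mean lysis activity below 80%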
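Material: C. neoformans cells; Schedule: 4 h static compound exposure, 37 °C, read 1 h post-reagent; Measured by: adenylate kinase release luminescence; Read-out: signal increase indicating cell lysis; Controls: Clomiphene as positive lysis control.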
SUMO Mot1 rescue – SUMOylation pathway inhibition by Mot1-301 growth rescue; S. cerevisiae Mot1-301 growth rescue, ATP luminescence, 38.5C; percent above DMSO median, 100 means doubled; AID 2716; 320,000 tested, 1% active; growth rescue, % at 18.8 µM;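 active = every valid replicate shows activation above 250% relative to neutral control wells; inactive = the rest, any valid replicate at or below 250%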;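 note: OY570 slx delta 5 strain wells were the positive control but not used for scaling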
Ecoli rRNA inh – inhibits bacterial ribosomal RNA function over humanized ribosomes | E. coli WT GFP vs humanized-ribosome RFP mutants, fluorescence, 24 h; stronger effect = lower value; DMSO median 0, no signal -100 | GFP signal change (wild-type ribosome), % (no concentration beside the values) | 350,000 tested, 1.6% active;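 active = significant combined selectivity score with lowered wild-type GFP, culture density cut under 30%, mutant RFP and density less affected; inactive = any of these conditions unmet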
* hit, by the source's call.

Screening CO[C@@H]1CN(C)C(=O)c2cc(NC(C)=O)ccc2OC[C@@H](C)N(C(=O)c2ccncc2)C[C@H]1C returned PglD DTNB 0, Cneo AK release -1 and Ecoli rRNA inh 1.
For CC(C)NC(=O)Nc1ccc2c(c1)CC(=O)N([C@H](C)CO)C[C@@H](C)[C@@H](CN(C)Cc1ccc3c(c1)OCO3)O2 the results were PglD DTNB 10, Cneo AK release 0 and Ecoli rRNA inh 2.
C[C@H](CO)N1C[C@H](C)[C@@H](CN(C)C(=O)Nc2ccc(F)cc2)Oc2ccc(NC(=O)Cc3ccccc3)cc2C1=O was read as PglD DTNB 3, Cneo AK release -1 and Ecoli rRNA inh 3.
Cc1ccc(CNC(=O)CNC(=S)N(Cc2ccccc2)Cc2ccccc2F)cc1 was read as Ecoli rRNA inh -30*.
`S=C(Nc1ccc2nsnc2c1)NC1CCCCC1` gave CR mimetic SO 90, SUMO Mot1 rescue 1 and Ecoli rRNA inh -44*.
`COc1cccc(/C=N/NC(=O)CNC(=O)c2ccncc2)c1O` gave CR mimetic SO 122, PglD DTNB 5, Cneo AK release -7, SUMO Mot1 rescue 11 and Ecoli rRNA inh -3.
Screening COc1ccc(C(=O)c2c(N)sc3c2CCN(C(=O)OC(C)(C)C)C3)cc1 returned CR mimetic SO 94, PglD DTNB 7, Cneo AK release -3 and SUMO Mot1 rescue -2.
COCC#Cc1cnc2c(c1)C(=O)N([C@H](C)CO)C[C@@H](C)[C@H](CN(C)C(=O)CCN1CCCCC1)O2 was read as PglD DTNB 0, Cneo AK release -6 and Ecoli rRNA inh 6.
CC(C)NC(=O)N(C)C[C@@H]1OCCCC[C@@H](C)Oc2ccc(NC(=O)c3ccccc3)cc2C(=O)N([C@H](C)CO)C[C@H]1C was read as PglD DTNB 3, Cneo AK release 103* and Ecoli rRNA inh -1.
Fc1ccccc1NC(=S)NCCc1cccc(Cl)c1 was read as CR mimetic SO 93, PglD DTNB 3, Cneo AK release 97*, SUMO Mot1 rescue 9 and Ecoli rRNA inh -25.
For C[C@H]1CN(C)C(=O)c2ccccc2O[C@@H]1CN(C)C the results were Ecoli rRNA inh 1.
O=C(C[C@H]1CC[C@@H](NC(=O)C2CCOCC2)[C@@H](CO)O1)NCC1CC1 was read as Ecoli rRNA inh 2.
For CCc1nnc(NC(=O)CSc2nc(-c3ccccc3)c(-c3ccccc3)o2)s1 the results were CR mimetic SO 94, SUMO Mot1 rescue -9 and Ecoli rRNA inh 5.
`O=C(CSc1nc2ccccc2s1)Nc1ncccn1` gave CR mimetic SO 108, PglD DTNB 1, Cneo AK release 2 and SUMO Mot1 rescue 0.
CO[C@H]1O[C@H](CO)[C@@H](OC(=O)Nc2ccccc2)[C@H](OC(=O)Nc2ccc3c(c2)OCO3)[C@@H]1OC(=O)Nc1ccc2c(c1)OCO2 was read as PglD DTNB 2 and Cneo AK release 100*.
Screening Cn1cnc(CCNC(=O)C[C@@H]2CC[C@H]3[C@@H](COC[C@@H](O)CN3C(=O)C3CC3)O2)c1 returned PglD DTNB 0, Cneo AK release -2 and Ecoli rRNA inh 3.
COC(=O)C1CCN(C2=C(NS(=O)(=O)c3ccc(Cl)cc3)C(=O)c3ccccc3C2=O)CC1 was read as CR mimetic SO 135, PglD DTNB -1, Cneo AK release 3, SUMO Mot1 rescue -27 and Ecoli rRNA inh -11.
For Nc1nc(SCc2ccccc2)c2ncn(Cc3ccccc3)c2n1 the results were PglD DTNB -7, Cneo AK release -1 and Ecoli rRNA inh -17*.
Screening Cc1ccc2[nH]cc(C(=O)NCc3cccs3)c(=O)c2c1 returned CR mimetic SO 100, PglD DTNB -1, Cneo AK release 0, SUMO Mot1 rescue 14 and Ecoli rRNA inh -24*.
Screening Nc1nc(-c2ccccc2)c(N=Nc2ccc(Cl)cc2)s1 returned CR mimetic SO 104, SUMO Mot1 rescue 4 and Ecoli rRNA inh -42*.
Screening Cc1ccc([C@@H]2CC=C(C(=O)O)[C@H](c3ccc(Cl)cc3)N2S(=O)(=O)c2ccccc2C)cc1 returned CR mimetic SO 102, PglD DTNB 2, Cneo AK release -1, SUMO Mot1 rescue 255* and Ecoli rRNA inh -38.
Screening C[C@@H]1CCCCO[C@@H](CN(C)C(=O)CCCN(C)C)[C@@H](C)CN([C@H](C)CO)C(=O)c2cc(NC(=O)Cc3ccccc3)ccc2O1 returned PglD DTNB -46, Cneo AK release 104* and Ecoli rRNA inh 8.
`C[C@H](CO)N1C[C@H](C)[C@H](CN(C)Cc2ccc3c(c2)OCO3)Oc2ccc(NS(=O)(=O)c3ccccc3)cc2C1=O` gave PglD DTNB 2, Cneo AK release -1 and Ecoli rRNA inh 2.
`c1ccc(N=NC2=NN(c3ccccc3)CS2)cc1` gave PglD DTNB 2, Cneo AK release -3 and Ecoli rRNA inh -30*.
For COc1ccc(C(=O)COC(=O)c2ccccc2O)c(OC)c1 the results were CR mimetic SO 99, PglD DTNB 2, Cneo AK release -2, SUMO Mot1 rescue -2 and Ecoli rRNA inh -18*.
`CNC(=O)c1ccsc1NC(=O)c1ccccc1` gave CR mimetic SO 104, PglD DTNB -7, Cneo AK release 0, SUMO Mot1 rescue -6 and Ecoli rRNA inh -22.
`O=C(NCCCN1CCCC1=O)c1cc(-c2ccc(F)cc2)nc2ccccc12` gave CR mimetic SO 107, PglD DTNB 4, Cneo AK release 1, SUMO Mot1 rescue 2 and Ecoli rRNA inh -20*.
For N=c1c2c(n(Cc3cccc(Cl)c3)c3c1CCC3)CCCC2 the results were CR mimetic SO 98, SUMO Mot1 rescue -15 and Ecoli rRNA inh -52*.
For Cc1noc(C)c1NC(=O)Nc1ccc2c(c1)C(=O)N([C@H](C)CO)C[C@H](C)[C@H](CN(C)CC1CCCCC1)O2 the results were PglD DTNB -2, Cneo AK release 93* and Ecoli rRNA inh 1.
CC(=O)C1=C(C)Nc2ncnn2C1c1cccc(O)c1 (stereo not given) was read as CR mimetic SO 98, PglD DTNB -2, Cneo AK release 1, SUMO Mot1 rescue 336* and Ecoli rRNA inh 11.
`COc1cc(OC)c(C2=NOC(C(=O)N3CCN(C(=O)c4ccco4)CC3)C2)cc1Cl` (stereo not given) gave CR mimetic SO 83, PglD DTNB 0, Cneo AK release 0, SUMO Mot1 rescue 11 and Ecoli rRNA inh -10.
Screening C[C@@H]1CCCCO[C@@H](CN(C)CC2CCCCC2)[C@H](C)CN([C@@H](C)CO)C(=O)c2cc(NC(=O)c3ccncc3)ccc2O1 returned PglD DTNB -1, Cneo AK release 4 and Ecoli rRNA inh -6.
`CN(C)S(=O)(=O)c1ccc(NC=C(C#N)C#N)cc1` gave CR mimetic SO 106, PglD DTNB 5, Cneo AK release 138*, SUMO Mot1 rescue -9 and Ecoli rRNA inh 16.
For CC(C)N1CCN(c2ccc(OC[C@H]3CO[C@](Cn4cncn4)(c4ccc(Cl)cc4Cl)O3)cc2)CC1 the results were CR mimetic SO 104, PglD DTNB 7, Cneo AK release -2 and SUMO Mot1 rescue 269*.

High-throughput results deposited in PubChem by several laboratories.
